E-sel inducer = induces E-selectin expression in human endothelial cells | P16581 | AID 686992 | hit rate 0.37% among 260,000 | activation, % at 7.58 µM | HUVEC E-selectin immunofluorescence imaging; normalized: neutral wells 0, TNF-alpha wells 100;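 active = mean E-selectin-positive cell signal at least 10% of the positive control, reached in at least 60% of replicates, without over 20% cell loss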
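assay system = HUVEC, human umbilical vein endothelial cells | input = 3,000 HUVEC seeded per well | medium = EGM-2 growth medium on 0.1% gelatin-coated wells | dosing = one compound dose added by pin transfer | signal = immunofluorescence imaging | read-out basis = % PE-positive cells | control set = TNF-alpha, DMSO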
RAD52 inh = inhibitors of human RAD52 DNA annealing; P43351; recombinant RAD52 DNA annealing, FRET fluorescence; inhibition, % at 18.7 µM; hit rate 0.46% among 360,000; AID 651710;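 active = every replicate showing at least 50% inhibition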
PglD DTNB = blocks C. jejuni PglD acetyltransferase activity | purified PglD enzyme, DTNB colorimetric CoA detection | inhibition, % at 12.5 µM | hit rate 0.098% among 360,000 | AID 602405; in the data active = inhibition above about 16%, passing the limit was not always enough
rRNA inh HTS = selective bacterial rRNA inhibition in E. coli. hit rate 1.6% among 350,000. E. coli WT GFP vs humanized-ribosome RFP mutants, fluorescence, 24 h; active compounds read low; DMSO median 0, no signal -100. GFP signal change (wild-type ribosome), % (test concentration not listed);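 active = significant combined selectivity score with lowered wild-type GFP, culture density cut under 30%, mutant RFP and density less affected; inactive = any of these conditions unmet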
XiGFP reactiv = X-chromosome reactivation activator; XiGFP mouse fibroblasts, % GFP-positive cells imaging, 3 d; cells co-treated with 5-aza-dC sensitizer; scaled so ellipticine positive control = 100%; activation, % at 7.58 µM; hit rate 0.055% among 360,000;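 active = mean normalized replicate activation at least 10% and every replicate at or above 10%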;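 also: 0% = median of on-plate neutral control wells and 100% = ellipticine 6 µM median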
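Material: XiGFP fibroblasts, SV40-immortalized. Buffer or medium: DMEM plus 5-aza-dC sensitizer. Compound: single concentration per compound, delivered by pin transfer. Times: 3 days compound exposure. Controls: ellipticine 6 µM.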
RAD54 inh = blocks human RAD54 Holliday junction branch migration | Q92698 | FAM/BHQ fluorescence | inhibition, % at 10.4 µM | hit rate 0.14% among 360,000;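 active = mean normalized replicate activity at least 40 and at least half of replicates scoring 40 or more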;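 also: 0% = median of neutral control wells and 100% = median of positive control wells; inhibitors cause a drop in the FAM fluorescence signal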
Target sequence (Q92698 whole entry, looked up): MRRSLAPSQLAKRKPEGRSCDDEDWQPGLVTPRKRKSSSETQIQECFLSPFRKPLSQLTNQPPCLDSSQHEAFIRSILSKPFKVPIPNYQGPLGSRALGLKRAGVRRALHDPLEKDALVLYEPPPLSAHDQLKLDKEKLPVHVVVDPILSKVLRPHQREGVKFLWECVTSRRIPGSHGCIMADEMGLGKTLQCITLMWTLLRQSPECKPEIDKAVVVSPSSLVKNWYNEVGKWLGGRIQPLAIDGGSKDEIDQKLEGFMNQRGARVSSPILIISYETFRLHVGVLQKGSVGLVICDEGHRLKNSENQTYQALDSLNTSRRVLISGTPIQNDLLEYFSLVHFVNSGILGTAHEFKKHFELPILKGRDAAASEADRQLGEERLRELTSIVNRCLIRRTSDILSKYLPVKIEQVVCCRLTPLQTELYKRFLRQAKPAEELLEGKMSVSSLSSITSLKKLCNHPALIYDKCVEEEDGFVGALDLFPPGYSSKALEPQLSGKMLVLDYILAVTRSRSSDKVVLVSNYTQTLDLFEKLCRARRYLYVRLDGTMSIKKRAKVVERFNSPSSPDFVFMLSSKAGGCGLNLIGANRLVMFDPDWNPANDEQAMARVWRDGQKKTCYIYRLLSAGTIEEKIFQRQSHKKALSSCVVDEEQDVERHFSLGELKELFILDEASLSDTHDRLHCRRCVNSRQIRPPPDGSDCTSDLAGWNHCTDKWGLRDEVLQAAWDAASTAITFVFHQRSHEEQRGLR
* hit, by the source's call; . = not tested or not shown. Sampled rows, rich in hits. Any-hit rate of the full collection: about 2%.

SMILES	E-sel inducer	RAD52 inh	PglD DTNB	rRNA inh HTS	XiGFP reactiv	RAD54 inh
Nc1c(-c2ccccc2)c(CSc2nc3ccccc3[nH]2)nn1-c1ccc(Cl)cc1	0	-14	.	-19*	0	.
C[C@H](CO)N1C[C@H](C)[C@H](CN(C)C(=O)c2ccncc2)OCCCC[C@H](C)Oc2ccc(NC(=O)c3ccncc3)cc2C1=O	1	-5	-2	2	0	-4
N#Cc1cccc(C#N)c1Oc1ccc(S(=O)(=O)Nc2ccc(Cl)cc2)cc1	0	-14	.	-38*	0	.
CN1C(=O)[C@@](O)(c2cn(C)c3ccccc23)c2cc(Br)ccc21	14	-9	.	-23*	0	.
CC1CCN(c2ccc3nnc(CCC(=O)Nc4cccc(F)c4)n3n2)CC1	0	-16	-4	-30*	0	13
O=C(OC(c1ccccc1)c1nccc2ccccc12)c1ccccc1 (stereo unspecified)	0	-6	-4	3	0	-1
NC(=O)CSc1nnc(SCc2ccc(F)cc2)s1	27*	1	-3	11	0	1
CC(C)(C)Nc1c([N+](=O)[O-])c(=O)sc2ccccc12	.	-13	-5	11	0	0
CCCNC(=O)N1CC2(CN(C(=O)C3CCC3)C2)c2c([nH]c3cc(OC)ccc23)[C@H]1CO	0	.	.	-3	0	.
COc1ccc(C(=O)NC(=S)NNC(=O)c2ccccc2C)cc1	.	-29	0	-41*	0	-3
CC(=O)n1cc(/C=N/NC(=O)c2ccc(Cl)cc2)c2ccccc21	.	4	-1	1	0	3
O=S(=O)(Nc1cc2nc3ccccc3nc2n1Cc1ccccc1)c1ccc(Cl)cc1	.	-74	.	-18	78*	.
Cn1c(=O)c([N+](=O)[O-])c(NCc2ccccc2Cl)c2ccccc21	0	-7	.	-29*	0	.
CN(C)c1ccc(NC(=O)C2C3C=CC(C3)C2C(=O)O)cc1 (stereo unspecified)	1	58*	6	1	0	16
COc1ccc(N/N=C(\C#N)C(=O)NCCc2ccc(OC)c(OC)c2)cc1	2	-7	.	-38*	1	.
O=C(c1cc(COc2c(F)cccc2F)on1)N1CCc2ccccc2C1	.	-4	-4	-23*	0	-11
CC1(C)Cc2c(c(N3CCOCC3)nc3sc4c(NCCN)ncnc4c23)CO1	.	0	.	-4	0	.
NS(=O)(=O)c1cccc(NC(=O)COC(=O)c2ccccc2C(=O)c2ccccc2)c1	.	-9	-2	-32*	0	5
C[C@@H]1CN([C@@H](C)CO)C(=O)Cc2cc(NC(=O)c3ccncc3)ccc2O[C@@H]1CN(C)S(C)(=O)=O	37*	7	1	4	0	4
COc1ccc2c3c(n(C)c2c1)[C@@H](CO)N(CC1CC1)CC31CCN(Cc2nccs2)CC1	.	.	.	-1	0	.
C#CCNC(=O)C[C@H]1C[C@@]2(C(=O)OC)C(=C[C@H](C(C)(C)C)O[C@@H]2C)N(Cc2ccccc2)C1=O	0	-9	.	-3	0	.
COc1ccc(NC(=O)Nc2cccc3c2O[C@H](CN(C)CC2CCCCC2)[C@H](C)CN([C@@H](C)CO)C3=O)cc1	1	20	3	2	0	18
CC1C/C(=C/c2ccncc2)C(=O)/C(=C/c2ccncc2)C1 (stereo unspecified)	0	-12	2	-22*	0	-2
Cn1c2ccccc2c(=O)c2c(=O)n(Cc3ccco3)c(-c3ccc(F)cc3)nc21	0	-11	-6	-38*	0	-7
CCc1ccc(C(C(=O)NC2CCCCC2)N(C(=O)c2csnn2)C2CC2)cc1 (stereo unspecified)	39*	-1	0	4	0	6
SMILES	E-sel inducer	RAD52 inh	PglD DTNB	rRNA inh HTS	XiGFP reactiv	RAD54 inh
O=C(NCC[C@H]1CC[C@H](NC(=O)c2cccnc2)[C@H](CO)O1)Nc1ccc(F)cc1	2	50*	1	4	0	-9
COCC(=O)N[C@@H]1CC[C@@H](CC(=O)N2CCCCC2)O[C@@H]1CO	0	14	-1	2	0	-7
CO[C@H]1CN(C)C(=O)c2ccc(NC(=O)Nc3cccc(F)c3)cc2OC[C@@H](C)N(C(C)=O)C[C@@H]1C	0	.	.	-3	0	.
CN1CCN(C(=O)C[C@H]2CC[C@H]3[C@@H](COC[C@@H](O)CN3C(=O)Nc3cc(Cl)cc(Cl)c3)O2)CC1	0	3	-1	-28	0	0
Cc1ccc(OCc2ccc(C(=O)NN)o2)cc1C	0	-4	3	-32*	0	-12
C=CCn1c(=N)n(CC(=O)c2cccc([N+](=O)[O-])c2)c2ccccc21	.	-4	.	8	0	.
COc1ccc2cc3cc(C(=O)NCCN4CCN(Cc5ccccc5)CC4)oc3nc2c1	.	.	0	.	.	11
COc1c(Br)cc([N+](=O)[O-])c(OC)c1C(=O)NC(=O)Nc1c(Cl)cccc1Cl	.	-4	-4	-38*	0	-15
Fc1ccc(NC(=S)Nc2ccccc2N2CCOCC2)cc1Cl	2	-6	.	-27*	0	.
Cn1ncc(Br)c1C(=O)NC12CC3CC(CC(C3)C1)C2	0	-5	.	-30*	0	.
CC(C)(C)c1ccc(-c2cn(-c3ccc(Br)cc3)c3[n+]2CCCS3)cc1	-9	7	.	-50*	0	.
C[C@@H]1CCCCO[C@@H](CN(C)C(=O)Nc2cccc3ccccc23)[C@@H](C)CN([C@@H](C)CO)C(=O)c2cc(NC(=O)Nc3cccc4ccccc34)ccc2O1	0	8	5	7	0	1
O=C(Nc1ccc2nc3n(c(=O)c2c1)CCCCC3)c1cc([N+](=O)[O-])ccc1F	.	-3	-3	-9	1	4
Cc1cccc(-c2noc(CCC(=O)NCc3ccco3)n2)c1	.	-5	2	.	.	-3
CCC(=O)Nc1ccc2c(c1)C(=O)N(C)[C@H]1CC[C@@H](CC(=O)NCCc3ccccc3)O[C@@H]1CO2	0	-1	6	4	0	4
CS(=O)(=O)N1CCN(C(=O)c2cc(-c3cccnc3)nc3ccc(Cl)cc23)CC1	.	-11	.	7	0	.
Cc1cccc(OC(C)C(=O)N/N=C\c2ccncc2)c1 (stereo unspecified)	372*	10	5	0	0	6
CC(C)C[C@@H]1COc2cc(NC3CC3)ccc2S(=O)(=O)N1	2	-6	.	9	0	.
